Test results as given in ChEMBL document CHEMBL2346555, “Efficacious cyclic N-acyl O-amino phenol duocarmycin prodrugs” (J Med Chem, 2013).

Experiments:
[1] = Stability of the compound in MeOH at 23 degC after 5 days in presence of NaHCO3; assay type: physicochemical; conditions: 120 h
[2] = Stability of the compound in DMF/H2O at 23 degC after 5 days in presence of NaHCO3; assay type: physicochemical; conditions: 120 h
[3] = Stability of the compound in THF at 23 degC after 5 days in presence of NaHCO3; assay type: physicochemical; conditions: 120 h
[4] = Half life of the compound in HCl/EtOAc at 23 degC; assay type: physicochemical
L1210 = assay: Cytotoxicity against mouse L1210 cells assessed as growth inhibition after 72 hrs by phosphatase assay; assay type: functional, cell-based; conditions: Mus musculus, L1210, 72 h
Method in brief: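 L1210 mouse leukemia cells were seeded at 30,000 cells/mL in DMEM with 10% FBS and grown 24 h at 37 °C, 5% CO2. DMSO dilutions were then added at six concentrations between 0–100 or 0–1000 nM, in duplicate, for 72 h. Read-out: phosphatase substrate in 0.1 M NaOAc pH 5.5 with 0.1% Triton X-100, 5 min at 37 °C, stopped with NaOH, A405. IC50 is the average of ≥4 determinations.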

[5] = Stability of the compound in THF at 254 nM under non basic condition in presence of BnSH; assay type: physicochemical; conditions: 0.254 µM
[6] = Stability of the compound in THF at 254 nM under non basic condition in presence of BnNH2; assay type: physicochemical; conditions: 0.254 µM
[7] = Drug degradation in MeOH at 254 nM after 72 hrs by LC-MS analysis in presence of NaHCO3 and BnNH2; assay type: physicochemical; conditions: MeOH with NaHCO3 and BnNH2; read-out: Drug degradation
[8] = Drug degradation in MeOH at 254 nM after 72 hrs by LC-MS analysis in presence of NaHCO3 and BnSH; assay type: physicochemical; conditions: MeOH with NaHCO3 and BnSH; read-out: Drug degradation
[9] = Drug degradation in THF at 254 nM after 72 hrs by LC-MS analysis in presence of NaHCO3 and BnNH2; assay type: physicochemical; conditions: THF with NaHCO3 and BnNH2; read-out: Drug degradation
[10] = Drug degradation in MeOH at 254 nM after 48 hrs by LC-MS analysis in presence of NaHCO3 and BnNH2; assay type: physicochemical; conditions: MeOH with NaHCO3 and BnNH2; read-out: Drug degradation
[11] = Drug degradation in THF at 254 nM after 72 hrs by LC-MS analysis in presence of NaHCO3 and BnSH; assay type: physicochemical; conditions: THF with NaHCO3 and BnSH; read-out: Drug degradation
[12] = Drug degradation in MeOH at 254 nM after 48 hrs by LC-MS analysis in presence of NaHCO3 and BnSH; assay type: physicochemical; conditions: MeOH with NaHCO3 and BnSH; read-out: Drug degradation
[13] = Drug degradation in THF at 254 nM after 48 hrs by LC-MS analysis in presence of NaHCO3 and BnNH2; assay type: physicochemical; conditions: THF with NaHCO3 and BnNH2; read-out: Drug degradation
[14] = Drug degradation in MeOH at 254 nM after 24 hrs by LC-MS analysis in presence of NaHCO3 and BnNH2; assay type: physicochemical; conditions: MeOH with NaHCO3 and BnNH2; read-out: Drug degradation
[15] = Drug degradation in THF at 254 nM after 48 hrs by LC-MS analysis in presence of NaHCO3 and BnSH; assay type: physicochemical; conditions: THF with NaHCO3 and BnSH; read-out: Drug degradation
[16] = Drug degradation in THF at 254 nM after 24 hrs by LC-MS analysis in presence of NaHCO3 and BnSH; assay type: physicochemical; conditions: THF with NaHCO3 and BnSH; read-out: Drug degradation
[17] = Drug degradation in MeOH at 254 nM after 24 hrs by LC-MS analysis in presence of NaHCO3 and BnSH; assay type: physicochemical; conditions: MeOH with NaHCO3 and BnSH; read-out: Drug degradation
[18] = Drug degradation in THF at 254 nM after 24 hrs by LC-MS analysis in presence of NaHCO3 and BnNH2; assay type: physicochemical; conditions: THF with NaHCO3 and BnNH2; read-out: Drug degradation
[19] = Stability of the compound in MeOH at 254 nM after 2 hrs by LC-MS analysis in presence of NaHCO3 and BnNH2; assay type: physicochemical; conditions: 0.254 µM
[20] = Drug degradation in MeOH at 254 nM after 2 hrs by LC-MS analysis in presence of NaHCO3 and BnSH; assay type: physicochemical; conditions: MeOH with NaHCO3 and BnSH; read-out: Drug degradation
[21] = Drug degradation in THF at 254 nM after 2 hrs by LC-MS analysis in presence of NaHCO3 and BnNH2; assay type: physicochemical; conditions: THF with NaHCO3 and BnNH2; read-out: Drug degradation
[22] = Drug degradation in THF at 254 nM after 2 hrs by LC-MS analysis in presence of NaHCO3 and BnSH; assay type: physicochemical; conditions: THF with NaHCO3 and BnSH; read-out: Drug degradation
[23] = Half life of the compound in MeOH at 23 degC in presence of NaHCO3; assay type: physicochemical; conditions: MeOH with NaHCO3

With `CN1Oc2cc3c(c4cccc(c24)C1=O)[C@H](CCl)CN3C(=O)OC(C)(C)C` the Stability [1] was “Stable”, the Stability [2] was “Stable” and the Stability [3] was “Stable”. It also gave a half-life [4] of 1440 min and an IC50 (L1210) of 850 nM.

With `CC(C)(C)OC(=O)N1C[C@@H](CCl)c2c1cc1c3c(cccc23)C(=O)NO1` the Stability [5] was “Stable”, the Stability [6] was “Stable” and the degraded at 72 h, 0.254 µM [7] was 16%. For the same compound, the degraded at 72 h, 0.254 µM [8] was 83%, the degraded at 72 h, 0.254 µM [9] was 3% and the degraded at 48 h, 0.254 µM [10] was 15%. For the same compound, the degraded at 72 h, 0.254 µM [11] was 46%, the degraded at 48 h, 0.254 µM [12] was 75% and the degraded at 48 h, 0.254 µM [13] was 4%. It also gave a degraded at 24 h, 0.254 µM [14] of 9%, a degraded at 48 h, 0.254 µM [15] of 39% and a degraded at 24 h, 0.254 µM [16] of 33%. For the same compound, the degraded at 24 h, 0.254 µM [17] was 58%, the degraded at 24 h, 0.254 µM [18] was 3% and the Stability [19] was “Stable”. The degraded at 2 h, 0.254 µM [20] was 33%, the degraded at 2 h [21] was 2% and the degraded at 2 h, 0.254 µM [22] was 28%. It also gave a half-life [23] of 2.92 days, a half-life [4] of 120 min and an IC50 (L1210) of 650 nM.
